Data: paper PMC3259211 (Journal of Controlled Release, 2011)

What was measured:
CXCR4 = CXCR4 (Homo sapiens, UniProt P61073); conditions: read-out: IC50 (binding to CXCR4); reported for T140; ref [26]; cited from earlier work
white blood cells (WBCs) = assay: Mobilization of white blood cells to peripheral blood; type: in vivo, mice; conditions: 50 µg per mouse s.c., 2 h; in words
In short: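 Normal mice received 50 µg test peptide s.c. in 200 µL; untreated mice were controls. Heart blood was taken under anaesthesia at 30 min, 1 h and 2 h. 100 µL blood was RBC-lysed, blocked 10 min on ice with 2% rat and 2% mouse serum, and stained for CD45.2, CD3, B220, CD11b, Gr-1 and F4/80. Cells were counted by flow cytometry with counting beads, WBCs gated as CD45.2⁺. Groups had ≥3 mice; two experiments.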

stem cells = conditions: mice; ref [12]; cited from earlier work
progenitor cells = assay: Mouse progenitor colony assay; type: in vivo, mice; conditions: 50 µg, post injection; in words
In short: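 Mice were injected s.c. with 50 µg peptide; untreated mice were controls. 150 µL blood per mouse was plated in 3 mL MethoCult GF. Colonies were counted by inverted microscope 14 days after plating. Each group had ≥3 mice, assayed in duplicate per mouse.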

[1] = tested on: Jurkat cells (CXCL12-induced migration); conditions: Jurkat T-cells; ref [30]; cited from earlier work

Sequence of CXCR4 (P61073 whole entry): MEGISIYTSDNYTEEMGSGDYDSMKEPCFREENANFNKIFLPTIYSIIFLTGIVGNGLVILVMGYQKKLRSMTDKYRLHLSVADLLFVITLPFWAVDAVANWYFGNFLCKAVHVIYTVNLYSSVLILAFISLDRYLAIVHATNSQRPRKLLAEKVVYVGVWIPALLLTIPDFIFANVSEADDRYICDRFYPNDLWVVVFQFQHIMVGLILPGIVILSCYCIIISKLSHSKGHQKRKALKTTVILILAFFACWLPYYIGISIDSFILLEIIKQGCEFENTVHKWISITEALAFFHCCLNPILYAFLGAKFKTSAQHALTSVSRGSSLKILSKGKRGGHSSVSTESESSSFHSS

| Substance | IC50 (CXCR4) [nM] | time course of WBC numbers in the blood (white blood cells (WBCs)) | in vivo mobilization of stem cells from the bone marrow (stem cells) | time course of progenitors in the blood (progenitor cells) | lowest concentration that induces maximal migration [1] [ng/mL] |
| --- | --- | --- | --- | --- | --- |
| 4-F-benzoyl-TN14003 [T140] | 2.5 | remained relatively stable after 2 h | induces in vivo mobilization of stem cells from the bone marrow, which is additive in effect with G-CSF treatment | increased steadily and remained substantially elevated between 2 and 4 h post injection |  |
| CXCL12: natural human ligand of CXCR4, chemokine CXCL12/SDF-1 |  |  |  |  | 100 |
